Active and inactive are the calls of the source. No cut-off for these calls is given here.
Assays:
KM12 = assay: Growth inhibition of human KM12 cells; assay type: functional
COLO 205 = assay: Growth inhibition of human COLO205 cells; assay type: functional
PC-3 = assay: Growth inhibition of human PC3 cells; assay type: functional
ACHN = assay: Growth inhibition of human ACHN cells; assay type: functional
OVCAR-4 = assay: Growth inhibition of human OVACAR4 cells; assay type: functional
HT-29 = assay: Growth inhibition of human HT29 cells; assay type: functional
SF-268 = assay: Growth inhibition of human SF268 cells; assay type: functional
SNB-19 = assay: Growth inhibition of human SNB19 cells; assay type: functional
NCI-H522 = assay: Growth inhibition of human NCI-H522 cells; assay type: functional
HOP-62 = assay: Growth inhibition of human HOP62 cells; assay type: functional
TK-10 = assay: Growth inhibition of human TK10 cells; assay type: functional
NCI-H460 = assay: Growth inhibition of human NCI-H460 cells; assay type: functional
Malme-3M = assay: Growth inhibition of human MALME-3M cells; assay type: functional
T47D [1] = assay: Growth inhibition of human T47D cells; assay type: functional
UO-31 = assay: Growth inhibition of human UO31 cells; assay type: functional
RXF 393 = assay: Growth inhibition of human RXF393 cells; assay type: functional
NCI-H226 = assay: Growth inhibition of human NCI-H226 cells; assay type: functional
SF-295 = assay: Growth inhibition of human SF295 cells; assay type: functional
UACC-62 = assay: Growth inhibition of human UACC62 cells; assay type: functional
SN12C = assay: Growth inhibition of human SN12C cells; assay type: functional
MCF7 = assay: Growth inhibition of human MCF7 cells; assay type: functional
SK-MEL-28 = assay: Growth inhibition of human SK-MEL28 cells; assay type: functional
UACC-257 = assay: Growth inhibition of human UACC257 cells; assay type: functional
SK-MEL-5 = assay: Growth inhibition of human SK-MEL5 cells; assay type: functional
Hs-578T = assay: Growth inhibition of human HS578T cells; assay type: functional
T47D [2] = assay: Inhibition of 1,10-phenanthroline-induced VEGF protein secretion in human T47D cells at 10 uM after 16 hrs by ELISA; assay type: functional, cell-based
How it was run: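 T47D cells stimulated with 1,10-phenanthroline, compound at 10 μM; secreted VEGF in conditioned media by ELISA, normalized to cell-lysate protein.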

HCT-116 = assay: Growth inhibition of human HCT116 cells; assay type: functional
[3] = molecular target: Hypoxia inducible factors; HIF-1-alpha, HIF-2-alpha (Homo sapiens, UniProt Q16665+Q99814); assay: Inhibition of HIF1 activation in human T47D cells by TK-luciferase assay; assay type: cell-based
How it was run: (§1)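 HIF-1 reporter (pHRE-TK-Luc) assays in transfected PC-3 or T47D cells; HIF-1 induced by hypoxia or by the hypoxia mimetic 1,10-phenanthroline (10 μM); compounds at half-log concentrations; luciferase activity measured; IC50 from experiments in triplicate.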

[4] = Inhibition of HIF1 activation in PC3 cells by TK-luciferase assay; assay type: cell-based; settings: Homo sapiens, PC-3; how it was run: as §1
[5] = Inhibition of 1,10-phenanthroline-induced HIF1 activation in T47D cells by TK-luciferase assay; assay type: cell-based; settings: Homo sapiens; how it was run: as §1
MOLT-4 = assay: Growth inhibition of human MOLT4 cells; assay type: functional; settings: read-out: Log LC50 (the source's name) (converted)
SNB-75 = assay: Growth inhibition of human SNB75 cells; assay type: functional
MDA-MB-435 = assay: Growth inhibition of human MDA-MB-435 cells; assay type: functional
[6] = Growth inhibition of human OVACAR3 cells; assay type: functional
HL-60 = assay: Growth inhibition of human HL60 cells; assay type: functional
CAKI-1 = assay: Growth inhibition of human CAKI1 cells; assay type: functional
[7] = read-out: Log LC50 (the source's name) (converted)

In the case of CCCc1cc(=O)c2c(O)c3c(OC)cc(O)cc3cc2o1, the GI50 (KM12) is reported as 17.4 µM, the CC50 (KM12; [7]) is reported as 93.3 µM and the TGI (KM12; read-out: Log TGI (converted)) is reported as 39.8 µM. For the same molecule, the GI50 (COLO 205) was 25.1 µM, the CC50 (COLO 205; [7]) was over 100 µM and the TGI (COLO 205; read-out: Log TGI (converted)) was 50.1 µM. The GI50 (PC-3) was 20.4 µM, the LC50 (PC-3) was over 100 µM and the TGI (PC-3; read-out: Log TGI (converted)) was 67.6 µM. The GI50 (ACHN) was 22.4 µM, the CC50 (ACHN; [7]) was over 100 µM and the TGI (ACHN; read-out: Log TGI (converted)) was 64.6 µM. For the same molecule, the GI50 (OVCAR-4) was 26.3 µM, the LC50 (OVCAR-4) was over 100 µM and the TGI (OVCAR-4; read-out: Log TGI (converted)) was over 100 µM. The GI50 (HT-29) was 18.6 µM, the CC50 (HT-29; [7]) was 72.4 µM and the TGI (HT-29; read-out: Log TGI (converted)) was 37.2 µM. For the same molecule, the GI50 (SF-268) was 20.4 µM, the LC50 (SF-268) was over 100 µM and the TGI (SF-268; read-out: Log TGI (converted)) was 58.9 µM. The GI50 (SNB-19) was 32.4 µM, the LC50 (SNB-19) was 100 µM and the TGI (SNB-19; read-out: Log TGI (converted)) was 100 µM. For the same molecule, the GI50 (NCI-H522) was over 100 µM, the CC50 (NCI-H522; [7]) was 41.7 µM and the TGI (NCI-H522; read-out: Log TGI (converted)) was 15.1 µM. For the same molecule, the GI50 (HOP-62) was 22.9 µM, the CC50 (HOP-62; [7]) was over 100 µM and the TGI (HOP-62; read-out: Log TGI (converted)) was 56.2 µM. It also gave a GI50 (TK-10) of 30.2 µM, an LC50 (TK-10) of over 100 µM and a TGI (TK-10; read-out: Log TGI (converted)) of over 100 µM. It also gave a GI50 (NCI-H460) of 17.8 µM, a CC50 (NCI-H460; [7]) of over 100 µM and a TGI (NCI-H460; read-out: Log TGI (converted)) of 42.7 µM. For the same molecule, the GI50 (Malme-3M) was 25.1 µM, the CC50 (Malme-3M; [7]) was 100 µM and the TGI (Malme-3M; read-out: Log TGI (converted)) was 64.6 µM. It also gave a GI50 (T47D [1]) of 20.9 µM, an LC50 (T47D [1]) of over 100 µM and a TGI (T47D [1]; read-out: Log TGI (converted)) of 93.3 µM. For the same molecule, the GI50 (UO-31) was 16.2 µM, the LC50 (UO-31) was over 100 µM and the TGI (UO-31; read-out: Log TGI (converted)) was 42.7 µM. It also gave a GI50 (RXF 393) of 18.2 µM, an LC50 (RXF 393) of over 100 µM and a TGI (RXF 393; read-out: Log TGI (converted)) of 47.9 µM. For the same molecule, the GI50 (NCI-H226) was 17.8 µM, the CC50 (NCI-H226; [7]) was over 100 µM and the TGI (NCI-H226; read-out: Log TGI (converted)) was 45.7 µM. It also gave a GI50 (SF-295) of 24.5 µM, an LC50 (SF-295) of over 100 µM and a TGI (SF-295; read-out: Log TGI (converted)) of 77.6 µM. The GI50 (UACC-62) was 15.5 µM, the LC50 (lethal concentration, 50% cell kill) (UACC-62) was 57.5 µM and the TGI (UACC-62; read-out: Log TGI (converted)) was 29.5 µM. The GI50 (SN12C) was 19.1 µM, the LC50 (SN12C) was over 100 µM and the TGI (SN12C; read-out: Log TGI (converted)) was 50.1 µM. For the same molecule, the GI50 (MCF7) was 25.1 µM, the LC50 (MCF7) was over 100 µM and the TGI (MCF7; read-out: Log TGI (converted)) was 60.3 µM. For the same molecule, the GI50 (SK-MEL-28) was 20 µM, the CC50 (SK-MEL-28; [7]) was 87.1 µM and the TGI (SK-MEL-28; read-out: Log TGI (converted)) was 41.7 µM. It also gave a GI50 (UACC-257) of 27.5 µM, an LC50 (UACC-257) of over 100 µM and a TGI (UACC-257; read-out: Log TGI (converted)) of 56.2 µM. For the same molecule, the GI50 (SK-MEL-5) was 14.8 µM, the LC50 (SK-MEL-5) was 52.5 µM and the TGI (SK-MEL-5; read-out: Log TGI (converted)) was 27.5 µM. It also gave a GI50 (Hs-578T) of 25.1 µM, an LC50 (Hs-578T) of over 100 µM and a TGI (Hs-578T; read-out: Log TGI (converted)) of 67.6 µM. The Activity (T47D [2]) was “inactive”, the GI50 (HCT-116) was 18.6 µM and the CC50 (HCT-116; [7]) was 75.9 µM. For the same molecule, the TGI (HCT-116; read-out: Log TGI (converted)) was 37.2 µM, the IC50 [3] was 1.7 µM and the IC50 [4] was 1 µM. For the same molecule, the IC50 [5] was 0.6 µM, the CC50 (MOLT-4) was over 100 µM and the GI50 (SNB-75) was 30.9 µM. The LC50 (SNB-75) was over 100 µM, the TGI (SNB-75; read-out: Log TGI (converted)) was 74.1 µM and the GI50 (MDA-MB-435) was 20.9 µM. The LC50 (MDA-MB-435) was over 100 µM, the TGI (MDA-MB-435; read-out: Log TGI (converted)) was 57.5 µM and the GI50 [6] was 27.5 µM. It also gave a CC50 [6, 7] of over 100 µM, a TGI ([6]; read-out: Log TGI (converted)) of over 100 µM and a GI50 (HL-60) of 30.9 µM. For the same molecule, the LC50 (HL-60) was over 100 µM, the TGI (HL-60; read-out: Log TGI (converted)) was 61.7 µM and the GI50 (CAKI-1) was 30.2 µM. It also gave an LC50 (CAKI-1) of over 100 µM and a TGI (CAKI-1; read-out: Log TGI (converted)) of over 100 µM.

Reference: ChEMBL document CHEMBL1141286, “Benzochromenones from the marine crinoid Comantheria rotula inhibit hypoxia-inducible factor-1 (HIF-1) in cell-based reporter assays and differentially suppress the growth of certain tumor cell lines” (J Nat Prod, 2007)
